Reference: ChEMBL document CHEMBL4842338, “System-oriented optimization of multi-target 2,6-diaminopurine derivatives: Easily accessible broad-spectrum antivirals active against flaviviruses, influenza virus and SARS-CoV-2” (Eur J Med Chem, 2021)
pIC50: −log10 of the molar value. Active and inactive are the calls of the source. The calls are words filed in the database; no cut-off is given here.

Experiments:
[1] = Selectivity index, ratio of CC50 for human A549 cells to IC50 for Influenza A Puerto Rico/8/34/H1N1 infected in human A549 cells; type: toxicity, cell-based; conditions: read-out: Selectivity Index
In short: (§1)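 MDCK or A549 cells (2.5 × 10⁵/well) infected with A/Puerto Rico/8/34 H1N1 for 1 h at 37 °C, then washed. Compound (0.5–20 μM) added in 2% FBS medium for 24 h, with DMSO final ≤0.2%. Virus in supernatants read by hemagglutination. CC₅₀ by MTT (2 × 10⁴ cells/well, same concentrations, 24 h, absorbance 570 nm). SI = CC₅₀/IC₅₀.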

Influenza A virus [2] = assay: Antiviral activity against Influenza A Puerto Rico/8/34/H1N1 infected in human A549 cells assessed as inhibition of viral replication after 24 hrs by hemagglutination assay; type: functional, organism-based; conditions: A/Puerto Rico/8/1934(H1N1), A549, 24 h
dengue virus type 2 = assay: Antiviral activity against Dengue virus serotype 2 New Guinea C infected in pre-seeded Huh-7 cells assessed as inhibition of viral replication incubated for 72 hrs by immunodetection based secondary yield reduction assay; type: functional, organism-based; conditions: Dengue virus, New Guinea C, Huh-7, 72 h; read-out: IC50
[3] = Selectivity index, ratio of CC50 for human Huh-7 cells to IC50 for Dengue virus serotype 2 New Guinea C infected in pre-seeded Huh-7 cells assessed as inhibition of viral replication incubated for 72 hrs by immunodetection based secondary yield reduction assay; type: toxicity, cell-based; conditions: read-out: Selectivity Index
Zika virus = assay: Antiviral activity against Zika virus H/PF/2013 infected in pre-seeded Huh-7 cells assessed as inhibition of viral replication incubated for 72 hrs by immunodetection based secondary yield reduction assay; type: functional, organism-based; conditions: H/PF/2013, Huh-7, 72 h
West Nile virus = assay: Antiviral activity against West Nile virus lineage 1 (Italy/2009) infected in pre-seeded Huh-7 cells assessed as inhibition of viral replication incubated for 48 hrs by immunodetection based direct yield reduction assay; type: functional, organism-based; conditions: huh-7
[4] = Stability of the compound in presence of 40 mM H2O2 in ethanol measured after 6 days; type: physicochemical; conditions: 144 h; time 6 day
Influenza A virus [5] = assay: Antiviral activity against Influenza A Puerto Rico/8/34/H1N1 infected in MDCK cells assessed as inhibition of viral replication measured in supernatants of infected cells after 24 hrs by hemagglutination assay; type: functional, organism-based; conditions: A/Puerto Rico/8/1934(H1N1)
[6] = Selectivity index, ratio of CC50 for MDCK cells to IC50 for Influenza A Puerto Rico/8/34/H1N1 infected in MDCK cells; type: toxicity, cell-based; conditions: dog, read-out: Selectivity Index; in short: as §1
Influenza A virus [7] = assay: (§2) Antiviral activity against Influenza A Puerto Rico/8/34/H1N1 infected in human A549 cells assessed as inhibition of hemagglutinin expression at 20 uM pretreated for 2 hrs followed by infection of fresh cell monolayer of A549 cells with supernatant for 24 hrs by In-cell western assay; type: functional, organism-based; conditions: A/Puerto Rico/8/1934(H1N1)
In short: (§3)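 A549 cells infected with PR8 H1N1 and given 20 μM compound: 2 h before infection (PRE), 1 h during adsorption (DUR), or 24 h after adsorption (POST); supernatants used to infect fresh monolayers for 24 h; anti-HA in-cell western; RFU as % of untreated infected; 3 replicates from two experiments.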

Influenza A virus [8] = assay: as §2, with “20 uM treated post viral infection for 24” for “20 uM pretreated for 2”, “infection for 24 hrs followed” for “pretreated for 2 hrs followed”; type: functional; conditions: A/Puerto Rico/8/1934(H1N1); in short: as §3
Influenza A virus [9] = assay: Antiviral activity against Influenza A/California/04/2009H1N1 infected in human A549 cells assessed as reduction in viral protein expression at 20 uM pretreated for 2 hrs followed by staining with anti-Flu antibody observed at 24 hrs post infection by In-cell western assay; type: functional, organism-based
Influenza A virus [10] = assay: Antiviral activity against Influenza A/California/04/2009H1N1 infected in human A549 cells assessed as reduction in viral protein expression at 20 uM treated for 1 hr during viral adsorption followed by staining with anti-Flu antibody observed at 24 hrs post infection by In-cell western assay; type: functional, organism-based
Influenza A virus [11] = assay: Antiviral activity against Influenza A/California/04/2009H1N1 infected in human A549 cells assessed as reduction in viral protein expression at 20 uM treated for 24 hr post viral adsorption followed by staining with anti-Flu antibody observed at 24 hrs post infection by In-cell western assay; type: functional, organism-based
Influenza A virus [12] = assay: Antiviral activity against Influenza A/California/04/2009H1N1 infected in human A549 cells assessed as reduction in viral protein expression at 20 uM treated for 24 hr pdp viral adsorption followed by staining with anti-Flu antibody observed at 24 hrs post infection by In-cell western assay; type: functional, organism-based
Influenza A virus [13] = assay: Antiviral activity against Influenza A virus (A/parrot/Ulster/73(H7N1)) infected in human A549 cells assessed as reduction in viral protein expression at 20 uM pretreated for 2 hrs followed by staining with anti-Flu antibody observed at 24 hrs post infection by In-cell western assay; type: functional, organism-based
[14] = Selectivity index, ratio of CC50 for human Huh-7 cells infected with SARS-COV-2 to IC50 for SARS-COV 2 infected in human Huh-7; type: toxicity; conditions: read-out: Selectivity Index
SARS-CoV-2 [15] = assay: Antiviral activity against SARS-COV 2 infected in human Caco-2 cells assessed as inhibition of viral replication at MOI of 0.01 and incubated after 2 hrs post infection for 48 hrs by immunodetection assay; type: functional, organism-based; conditions: Severe acute respiratory syndrome coronavirus 2, Caco-2
[16] = Selectivity index, ratio of CC50 for African green monkey Vero E6 cells infected with SARS-COV-2 to IC50 for SARS-COV 2 infected in monkey Vero E6 cells; type: toxicity, cell-based, Vero C1008; conditions: read-out: Selectivity Index
SARS-CoV-2 [17] = assay: Antiviral activity against SARS-COV 2 infected in quadruplicate Vero E6 cells with DYRA supernatant assessed as reduction in viral replication at 20 uM; type: functional; conditions: Severe acute respiratory syndrome coronavirus 2, Vero C1008
Huh-7 = assay: Effect on formation of DENV replication complex in human Huh-7 cells assessed as reduction NS3:NS5 colocalization into nucleus at 50 uM measured after 16 to 24 hrs by DAPI staining based confocal microscopy analysis; type: functional, cell-based; conditions: time 16-24 hrs
In short: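 DENV-2-infected Huh-7 cells (MOI 0.05) treated at 50 μM, fixed at 8–24 h, stained for NS3/NS5; confocal colocalization by Manders coefficients with Costes P ≥95% as signal; versus untreated control; repeated at least twice.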

[18] = target: Src (Proto-oncogene tyrosine-protein kinase Src) (Homo sapiens, UniProt P12931); assay: Inhibition of human recombinant N terminal His6 tagged full length Src assessed as residual activity at 5 uM using KVEKIGEGTYGVVYK as a substrate in the presence of NP-40 incubated for 10 mins by scintillation counting analysis relative to control; conditions: probe KVEKIGEGTYGVVYK, read-out: Activity
In short: (§4)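 Compounds at fixed 5 μM; 10–50 ng kinase, substrate and NP-40/BSA per supplementary table, 10 μL at 30 °C for 10 min in low-binding tubes. Reactions spotted on filter, dried, scintillation counted. Mean ± SD of two independent experiments.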

CDK9/cyclin T1 = CDK9/cyclin T1 (Homo sapiens, UniProt P50750); assay: Inhibition of human full length CDK9/ His-tagged cT1 assessed as residual activity at 5 uM using CDKtide as a substrate in the presence of BSA incubated for 10 mins by scintillation counting analysis relative to control; type: protein-complex assay; conditions: full length CDK9/His-tagged cyclin T1 complex, probe CDKtide, read-out: Activity; in short: as §4
Chain of CDK9/cyclin T1 (O60563 whole entry): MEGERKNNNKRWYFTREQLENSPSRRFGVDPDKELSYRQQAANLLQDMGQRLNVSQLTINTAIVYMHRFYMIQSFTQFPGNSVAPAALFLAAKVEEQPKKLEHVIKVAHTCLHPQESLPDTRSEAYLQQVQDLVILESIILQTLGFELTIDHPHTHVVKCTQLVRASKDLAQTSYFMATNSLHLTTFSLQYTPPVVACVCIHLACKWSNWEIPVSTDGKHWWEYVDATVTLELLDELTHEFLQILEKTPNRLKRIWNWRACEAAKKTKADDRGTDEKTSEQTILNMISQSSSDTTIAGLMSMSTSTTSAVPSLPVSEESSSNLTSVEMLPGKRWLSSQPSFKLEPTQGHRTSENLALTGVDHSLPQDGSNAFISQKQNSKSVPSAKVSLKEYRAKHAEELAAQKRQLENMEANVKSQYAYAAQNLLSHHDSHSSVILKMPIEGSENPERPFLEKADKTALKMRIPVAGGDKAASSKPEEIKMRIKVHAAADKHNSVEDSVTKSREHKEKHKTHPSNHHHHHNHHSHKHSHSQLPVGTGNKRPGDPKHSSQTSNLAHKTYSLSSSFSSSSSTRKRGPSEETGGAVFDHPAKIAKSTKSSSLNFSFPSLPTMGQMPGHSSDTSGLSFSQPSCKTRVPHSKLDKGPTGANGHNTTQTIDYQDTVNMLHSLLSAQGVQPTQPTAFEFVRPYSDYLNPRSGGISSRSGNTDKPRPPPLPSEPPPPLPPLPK
Chain of CDK9/cyclin T1 (P50750 whole entry): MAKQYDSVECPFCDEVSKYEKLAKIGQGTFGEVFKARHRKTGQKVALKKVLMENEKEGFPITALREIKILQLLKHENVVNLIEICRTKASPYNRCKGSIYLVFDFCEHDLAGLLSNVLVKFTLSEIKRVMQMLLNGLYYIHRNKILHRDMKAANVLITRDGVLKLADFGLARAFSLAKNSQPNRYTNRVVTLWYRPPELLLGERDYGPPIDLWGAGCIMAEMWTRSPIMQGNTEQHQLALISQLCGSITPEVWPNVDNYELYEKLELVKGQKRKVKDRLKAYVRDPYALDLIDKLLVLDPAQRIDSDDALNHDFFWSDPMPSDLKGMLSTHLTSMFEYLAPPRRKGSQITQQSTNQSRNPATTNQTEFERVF

Chain of Src (Proto-oncogene tyrosine-protein kinase Src) (P12931 2-536 limits assumed): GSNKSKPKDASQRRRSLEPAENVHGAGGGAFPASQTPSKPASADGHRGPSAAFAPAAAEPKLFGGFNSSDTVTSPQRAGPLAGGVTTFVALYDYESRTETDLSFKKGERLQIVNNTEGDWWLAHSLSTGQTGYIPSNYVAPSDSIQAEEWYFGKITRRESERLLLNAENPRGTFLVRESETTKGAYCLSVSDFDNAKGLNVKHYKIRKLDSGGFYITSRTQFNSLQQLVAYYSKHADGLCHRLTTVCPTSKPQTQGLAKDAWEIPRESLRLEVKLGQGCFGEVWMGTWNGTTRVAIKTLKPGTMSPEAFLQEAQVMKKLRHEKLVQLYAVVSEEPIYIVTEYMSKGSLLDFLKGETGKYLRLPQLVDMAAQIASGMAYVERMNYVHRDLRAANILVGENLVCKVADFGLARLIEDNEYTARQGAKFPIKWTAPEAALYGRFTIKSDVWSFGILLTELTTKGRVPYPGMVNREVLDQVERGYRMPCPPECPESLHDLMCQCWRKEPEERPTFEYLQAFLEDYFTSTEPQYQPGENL

FC(F)(F)c1cccc(Nc2nc(NCCOc3ccccc3)nc3[nH]cnc23)c1
selectivity ratio [1]: 11
pIC50 (Influenza A virus [2]): 5.00
pIC50 (dengue virus type 2): 5.59
selectivity ratio at 72 h [3]: 77
pIC50 (Zika virus): 5.96
IC50 (West Nile virus): Not Active
Stabilty [4]: Unstable
pIC50 (Influenza A virus [5]): 5.28
selectivity ratio [6]: 14.5
inhibition (Influenza A virus [7]): inactive
inhibition at 20 µM (Influenza A virus [8]): 50%
Activity (Influenza A virus [9]): Active
Activity (Influenza A virus [10]): Active
Activity (Influenza A virus [11]): Active
Activity (Influenza A virus [12]): Active
Activity (Influenza A virus [13]): Active
selectivity ratio [14]: 74
pIC50 (SARS-CoV-2 [15]): 5.23
selectivity ratio [16]: 4
inhibition at 20 µM (SARS-CoV-2 [17]): 91.9%
Activity (Huh-7): Active
activity at 10 min, 5 µM [18]: 47%
activity at 10 min, 5 µM (CDK9/cyclin T1): > 98%
